This passage reports IC50 and LD50 results from ChEMBL document CHEMBL1159129, “Novel amidino substituted 2-phenylbenzothiazoles: synthesis, antitumor evaluation in vitro and acute toxicity testing in vivo” (Bioorg Med Chem, 2010).

For one series, the system named is SW-620. Description: Growth inhibition of human SW620 cells after 72 hrs by MTT assay. As to conditions: SW-620, 72 h. It counts as functional, cell-based. Summed up: (§1)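 Modified NCI protocol. Cells were plated on day 0 at 1-3 × 10^4 cells/mL according to doubling time. Agents were dissolved in DMSO (stock 4 × 10^-2 M) and serially diluted 10-fold in medium (10^-8–10^-4 M), with 72 h exposure. Viability by MTT (mitochondrial dehydrogenase). Four wells, three independent runs. IC50 from linear regression of the two concentrations flanking 50% growth.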
Background: Formazan colour is commonly taken as a measure of viable cells.

Another series relates to MOLT-4. The experiment in a line: Growth inhibition of human MOLT4 cells after 72 hrs by MTT assay. It counts as functional, cell-based. As to conditions: MOLT-4, 72 h. The gist of the method: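 MOLT-4 leukemia cells grown in suspension in RPMI with 10% FBS, 2 mM glutamine, penicillin/streptomycin, 5% CO2, 37 °C. Inoculated at 1-3 × 10^4 cells/mL. Compounds from 4 × 10^-2 M DMSO stock were tested at 10^-8 to 10^-4 M (10-fold steps) for 72 h, then MTT. Quadruplicates in three experiments. IC50 interpolated by linear regression around 50% growth; '>' highest concentration when not reached.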

The next series deals with HCT-116. Description: Growth inhibition of human HCT116 cells after 72 hrs by MTT assay. As to conditions: HCT-116, 72 h. It counts as functional, cell-based. Summed up: as §1
A further series relates to NCI-H460. The experiment in a line: Growth inhibition of human H460 cells after 72 hrs by MTT assay. It counts as functional, cell-based. As to conditions: NCI-H460, 72 h. Summed up: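 H460 lung carcinoma cells grown as monolayers in DMEM with 10% FBS, 2 mM glutamine, penicillin/streptomycin, 5% CO2, 37 °C. Seeded day 0 at 1-3 × 10^4 cells/mL. DMSO stocks (4 × 10^-2 M) were diluted in medium to five 10-fold concentrations, 10^-8 to 10^-4 M, for 72 h. MTT read-out, quadruplicate, three experiments. IC50 by linear regression of concentrations bracketing 50% growth.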

Another series relates to MCF7. Description: Growth inhibition of human MCF7 cells after 72 hrs by MTT assay. Type of series: functional, cell-based. As to conditions: MCF7, 72 h. The gist of the method:
as §1

Series [1] in a line: Acute toxicity in po dosed BALB/c mouse. Type of series: organism-based. As to conditions: in vivo. Summed up: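 Female nulliparous, non-pregnant BALB/c mice, 12 weeks old, housed singly; food withheld 3-4 h before and 1-2 h after dosing. Single gavage dose in physiological saline (sonicated 15 min at 69 °C just before use), 0.5 mL/25 g body mass. OECD 425 up-and-down procedure, one animal per 24 h, dose adjusted by prior outcome; LD50 by maximum likelihood (AOT425StatPgm), 95% confidence interval.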

`O=[N+]([O-])c1ccc(-c2nc3ccc(C4=NCCN4)cc3s2)cc1`: the IC50 (usually the concentration that gives 50% inhibition) in the series with SW-620 stood at 7 µM; in the series with MOLT-4, 17 µM; in the series on HCT-116, 8 µM; with NCI-H460 it was 4 µM; with MCF7, 11 µM.
As for `Cl.Nc1ccc(-c2nc3ccc(C4=NCCN4)cc3s2)cc1`, in series [1], the 50% lethal dose (LD50) (usually the dose expected to kill half of the subjects tested) worked out at 696 mg/kg. Further, the IC50 with SW-620 was determined as 0.7 µM; in the series on MOLT-4 it was 1 µM; in the series with HCT-116, 1 µM; in the series with NCI-H460 it was 0.4 µM; in the series on MCF7, 1.7 µM.
For `N=C(N)c1ccc(-c2nc3ccc(C(=N)N)cc3s2)cc1`, the IC50 was more than 100 µM in the series with SW-620; more than 100 µM in the series on MOLT-4; 64 µM in the series with HCT-116; 78 µM with NCI-H460; 11 µM in the series with MCF7.
`c1cc(-c2nc3ccc(C4=NCCN4)cc3s2)ccc1C1=NCCN1`: the concentration for half-maximal inhibition (IC50) in the series on SW-620 amounted to 0.8 µM; in the series with MOLT-4, 3 µM; in the series with HCT-116, 2 µM; with NCI-H460, 2 µM; in the series with MCF7, 1 µM.
On to `O=[N+]([O-])c1ccc2nc(-c3ccc(C4=NCCN4)cc3)sc2c1`, for which the concentration for half-maximal inhibition (IC50) stood at 2 µM in the series on SW-620; 2 µM in the series with MOLT-4; 3 µM with HCT-116; 3 µM in the series with NCI-H460; 3 µM in the series with MCF7.
In series [1], `Cl.N=C(N)c1ccc(-c2nc3ccc(N)cc3s2)cc1` showed a median lethal dose (LD50) of 250 mg/kg. The IC50 in the series on SW-620 is 4 µM; in the series with MOLT-4 it was 2 µM; with HCT-116 it was 3 µM; in the series on NCI-H460, 0.2 µM; in the series with MCF7, 0.2 µM.
`Cl.N=C(N)c1ccc2nc(-c3ccc(N)cc3)sc2c1` had an LD50 in series [1] of 67.3 mg/kg. The concentration for half-maximal inhibition (IC50) with SW-620 was 7 µM; in the series with MOLT-4 it was 3 µM; in the series on HCT-116, 10 µM; in the series with NCI-H460, 4 µM; in the series on MCF7, 9 µM.
For the compound `N=C(N)c1ccc2nc(-c3ccc([N+](=O)[O-])cc3)sc2c1`, the IC50 was 2 µM with SW-620; 2 µM with MOLT-4; 2 µM with HCT-116; 1 µM with NCI-H460; 2 µM with MCF7.
On to `N=C(N)c1ccc(-c2nc3ccc([N+](=O)[O-])cc3s2)cc1`, for which the IC50 worked out at 2 µM in the series with SW-620; 1 µM in the series with MOLT-4; 1 µM in the series with HCT-116; 1 µM in the series with NCI-H460; 1 µM in the series on MCF7.
Regarding `Cl.Nc1ccc2nc(-c3ccc(C4=NCCN4)cc3)sc2c1`, the LD50 in series [1] turned out to be 250 mg/kg. Besides, the concentration for half-maximal inhibition (IC50) worked out at 0.3 µM in the series with SW-620; 1 µM with MOLT-4; 1 µM in the series with HCT-116; 0.3 µM in the series on NCI-H460; 1 µM in the series with MCF7.
